Assay results taken from PMC2575414 (Bioorganic & medicinal chemistry letters, 2008).
Where a SMILES comes first, the peptide text is derived from it. [ ]: non-standard residue; d: D form. The star is where a group is joined. Hydrocinnamoyl = O=C(CCc1ccccc1)*; Ac5c = NC1(C(=O)O)CCCC1; Deg = CCC(N)(CC)C(=O)O

Tests used:
[1] = biological target: T1, porcine erythrocyte μ-calpain (Sus scrofa, UniProt P35750); assay: Calpain inhibition assay; assay type: biochemical
T1 sequence (P35750 1-714): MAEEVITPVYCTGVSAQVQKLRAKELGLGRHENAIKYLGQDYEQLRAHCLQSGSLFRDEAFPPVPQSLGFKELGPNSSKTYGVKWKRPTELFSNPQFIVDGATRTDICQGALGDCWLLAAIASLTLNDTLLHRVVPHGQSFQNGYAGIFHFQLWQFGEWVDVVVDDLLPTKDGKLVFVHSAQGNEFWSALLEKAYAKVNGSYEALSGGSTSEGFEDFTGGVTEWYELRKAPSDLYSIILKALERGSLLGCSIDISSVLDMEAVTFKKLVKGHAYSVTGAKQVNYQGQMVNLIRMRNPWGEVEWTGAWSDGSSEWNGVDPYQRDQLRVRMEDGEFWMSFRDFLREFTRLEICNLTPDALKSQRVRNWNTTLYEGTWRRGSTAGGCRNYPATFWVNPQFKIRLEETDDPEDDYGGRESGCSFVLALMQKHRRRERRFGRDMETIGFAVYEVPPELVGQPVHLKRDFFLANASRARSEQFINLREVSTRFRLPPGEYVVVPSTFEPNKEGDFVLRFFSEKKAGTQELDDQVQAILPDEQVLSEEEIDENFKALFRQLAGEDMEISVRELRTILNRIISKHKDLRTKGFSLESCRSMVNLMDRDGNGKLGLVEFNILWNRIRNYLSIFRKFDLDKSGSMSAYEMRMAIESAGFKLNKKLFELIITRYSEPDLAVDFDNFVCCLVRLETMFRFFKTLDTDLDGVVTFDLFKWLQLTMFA
T1 sequence (P04574 1-266 partner): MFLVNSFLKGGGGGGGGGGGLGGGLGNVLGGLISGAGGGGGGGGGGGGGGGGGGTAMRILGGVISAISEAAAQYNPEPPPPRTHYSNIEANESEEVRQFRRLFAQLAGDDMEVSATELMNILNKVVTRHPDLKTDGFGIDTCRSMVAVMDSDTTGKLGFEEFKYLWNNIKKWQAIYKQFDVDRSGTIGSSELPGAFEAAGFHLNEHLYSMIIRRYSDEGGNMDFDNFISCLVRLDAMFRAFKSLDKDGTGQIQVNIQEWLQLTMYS

[2] = biological target: human liver cathepsin B (Homo sapiens, UniProt P07858); assay: Cathepsin B inhibition assay; assay type: biochemical
In short: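 Human liver cathepsin B (1 nM) in 50 mM NaOAc pH 6.0 with 1 mM EDTA and 0.5 mM DTT. Z-Arg-Arg-AMC at 50 µM or 250 µM, plus varying inhibitor concentrations in DMSO (2% total). Ki is the mean of triplicates from Dixon plots (r ≥ 0.95). Selectivity ratio is […].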

| Structure (SMILES) | selectivity for μ-calpain compared to cathepsin B [1] | potency for μ-calpain inhibition relative to compound 2 ([1]; 3 compared to 2) | cathepsin B inhibition relative to compound 3 ([2]; 2 compared to 3) [fold] | selectivity for cathepsin B compared to μ-calpain ([2]; as stated in abstract) [fold] |
| --- | --- | --- | --- | --- |
| CCC(CC)(NC(=O)CCc1ccccc1)C(=O)N[C@H](C=O)Cc1ccccc1 [Compound 3, N-(1-Benzyl-2-oxo-ethyl)-2-ethyl-2-(3-phenyl-propionylamino)-butyramide] (Hydrocinnamoyl-[Deg]-Phe-aldehyde) | over 35 fold | over 20 fold | – | – |
| O=C[C@H](Cc1ccccc1)NC(=O)C1(NC(=O)CCc2ccccc2)CCCC1 [Compound 2, 1-(3-Phenyl-propionylamino)-cyclopentane carboxylic acid (1-benzyl-2-oxo-ethyl)-amide] (Hydrocinnamoyl-[Ac5c]-Phe-aldehyde) | – | – | 3 | 3 |
